Laboratory results: ChEMBL document CHEMBL2093137, “WHO-TDR NTD Screening”
In brackets after ≈: the same amount, converted by molar mass.

How the values were obtained:
[1] = WHO-TDR: Cytotoxicity; assay type: toxicity, cell-based; settings: human, MRC5 cells
Plasmodium falciparum K1 = assay: WHO-TDR: Malaria; assay type: functional, organism-based, Homo sapiens; settings: Erythrocyte
Method in brief: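 Antiplasmodial potency, expressed as IC50, was measured in a whole-organism assay on intra-erythrocytic Plasmodium falciparum K1 in human red blood cells. The screened library held 10,000 diverse compounds from Life Chemicals.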

Trypanosoma cruzi = assay: WHO-TDR: Chagas disease; assay type: functional, organism-based, Homo sapiens; settings: MRC5
Method in brief: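 Following previously published standard procedures, with a reference drug as positive control, a whole-organism assay was run on Trypanosoma cruzi Tulahuen CL2 beta-galactosidase strain amastigotes inside MRC-5SV2 human lung fibroblast host cells. The 10,000 compounds tested formed a diverse Life Chemicals library filtered for drug-likeness and reactive groups. Results are expressed as IC50 for antiparasitic potency.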

[2] = test system: Trypanosoma brucei brucei; assay: WHO-TDR: Human African Trypanosomiasis (HAT); assay type: functional, organism-based; settings: Squib-427
Method in brief: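 Antiparasitic potency is reported as IC50. The screen covered 10,000 compounds from a diverse Life Chemicals library, filtered for drug-likeness and reactive groups, tested on whole bloodstream-form Trypanosoma brucei of the Squib 427 strain.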

Leishmania infantum = assay: WHO-TDR: Leishmaniasis; assay type: functional, organism-based, Mus musculus; settings: Macrophage
Method in brief: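 Antiparasitic potency, reported as IC50, was measured against intracellular Leishmania infantum amastigotes. The parasite strain was MHOM/MA(BE)/67, and murine peritoneal macrophages served as host cells for the screen of a 10,000-compound diverse library from Life Chemicals.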

Onchocerca ochengi = assay: WHO-TDR: Onchocerciasis; assay type: functional; design: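 at 12.5 µM on microfilariae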
Method in brief: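 Values are reported as percent inhibition and as IC50. They come from a whole-organism screen of a 10,000-compound diverse Life Chemicals library against microfilariae of Onchocerca ochengi or Onchocerca lienalis. The screen followed previously published standard procedures, with reference drugs as positive controls.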

Brugia malayi = assay: WHO-TDR: Lymphatic Filariasis; assay type: functional; design: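 tested at 10 µM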
Method in brief: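 Values are percent inhibition and IC50 from a whole-organism screen against Brugia malayi microfilariae. The compounds, 10,000 in all, came from a diverse Life Chemicals library filtered for drug-likeness and reactive groups.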

SMILES	IC50 [1]	IC50 (Plasmodium falciparum K1)	IC50 (Trypanosoma cruzi)	IC50 [2]	IC50 (Leishmania infantum)	% Inhibition (Onchocerca ochengi)	% Inhibition (Brugia malayi)
O=C(Cc1csc(Nc2ccccc2)n1)NCCc1c[nH]c2ccccc12	> 11.3 µg/mL	> 11.3 µg/mL	> 11.3 µg/mL	> 11.3 µg/mL	> 11.3 µg/mL	100%	20%
Cc1cc(NS(=O)(=O)c2c(C)noc2C)n(C2CCS(=O)(=O)C2)n1 (configuration not stated)	> 11.2 µg/mL	> 11.2 µg/mL	> 11.2 µg/mL	> 11.2 µg/mL	> 11.2 µg/mL	100%	0%
COc1ccc(NC(=O)Nc2cccc(-c3csc4nc(C)cc(=O)n34)c2)cc1	> 12.2 µg/mL	> 12.2 µg/mL	> 12.2 µg/mL	4.04 µg/mL (≈ 9.95 µM)	0.395 µg/mL (≈ 0.972 µM)	0%	0%
O=C(CCc1csc(NC(=O)c2cccs2)n1)Nc1nc2ccccc2s1	> 12.4 µg/mL	> 12.4 µg/mL	> 12.4 µg/mL	> 12.4 µg/mL	4.03 µg/mL (≈ 9.71 µM)	100%	0%
O=C(Cc1csc(SCc2ccncc2)n1)N1CCN(c2ccccc2)CC1	> 12.3 µg/mL	> 12.3 µg/mL	4.2 µg/mL (≈ 10.2 µM)	> 12.3 µg/mL	> 12.3 µg/mL	100%	0%
O=S(=O)(c1ccccc1)N1CCN(c2ccc(Nc3ccncc3)nn2)CC1	> 11.9 µg/mL	> 11.9 µg/mL	> 11.9 µg/mL	> 11.9 µg/mL	0.385 µg/mL (≈ 0.971 µM)	0%	0%
COc1ccc(OC)c(Nc2nc(CC(=O)NCc3ccccc3Cl)cs2)c1	2.13 µg/mL (≈ 5.1 µM)	> 12.5 µg/mL	3.77 µg/mL (≈ 9.02 µM)	> 12.5 µg/mL	8.54 µg/mL (≈ 20.4 µM)	100%	20%
O=S(=O)(c1cccc(Cl)c1)N1CCN(c2ccc(Nc3ccncc3)nn2)CC1	12.9 µg/mL (≈ 30 µM)	5.77 µg/mL (≈ 13.4 µM)	3.98 µg/mL (≈ 9.24 µM)	4.24 µg/mL (≈ 9.83 µM)	> 12.9 µg/mL	100%	0%
CSc1ccccc1NC(=O)CCc1csc(NC(=O)c2cccs2)n1	> 12.1 µg/mL	> 12.1 µg/mL	5.38 µg/mL (≈ 13.3 µM)	4.15 µg/mL (≈ 10.3 µM)	12.1 µg/mL (≈ 30 µM)	100%	0%
COc1cccc(-c2cn3c(C(=O)N4CCN(c5ccccc5OC)CC4)csc3n2)c1	2.13 µg/mL (≈ 4.76 µM)	> 13.5 µg/mL	6.97 µg/mL (≈ 15.5 µM)	> 13.5 µg/mL	6.97 µg/mL (≈ 15.5 µM)	100%	0%
O=C(CCc1csc(NC(=O)c2ccco2)n1)NCCc1c[nH]c2ccccc12	3.18 µg/mL (≈ 7.78 µM)	> 12.3 µg/mL	5.75 µg/mL (≈ 14.1 µM)	> 12.3 µg/mL	> 12.3 µg/mL	100%	0%
CCCCOc1ccc(C(=O)N2CCN(c3ccc(Nc4cccnc4)nn3)CC2)cc1	> 13 µg/mL	1.69 µg/mL (≈ 3.91 µM)	3.45 µg/mL (≈ 7.98 µM)	11.9 µg/mL (≈ 27.5 µM)	0.42 µg/mL (≈ 0.971 µM)	100%	0%
COc1ccc(-c2cn3c(CCC(=O)Nc4ccccc4SC)csc3n2)cc1	> 12.7 µg/mL	> 12.7 µg/mL	5.77 µg/mL (≈ 13.6 µM)	4.22 µg/mL (≈ 9.95 µM)	> 12.7 µg/mL	100%	20%
Cc1cc(=O)n2c(-c3cccc(NC(=O)Nc4ccc(F)cc4)c3)csc2n1	> 11.8 µg/mL	> 11.8 µg/mL	> 11.8 µg/mL	> 11.8 µg/mL	0.383 µg/mL (≈ 0.971 µM)	0%	0%
COc1ccc(-c2cn3c(C(=O)Nc4ccccc4F)csc3n2)cc1	> 11 µg/mL	> 11 µg/mL	> 11 µg/mL	> 11 µg/mL	> 11 µg/mL	100%	0%
CCOCC(=O)Nc1ccc(-c2nnc(N(C)c3ccc(OC)cc3)s2)cc1	> 12 µg/mL	> 12 µg/mL	> 12 µg/mL	> 12 µg/mL	> 12 µg/mL	100%	0%
COc1ccc(S(=O)(=O)Nc2cc(C)nn2C2CCS(=O)(=O)C2)cc1C (configuration not stated)	> 12 µg/mL	> 12 µg/mL	> 12 µg/mL	> 12 µg/mL	> 12 µg/mL	100%	0%
Cc1nc2sc(C)c(C)n2c(=O)c1NC(=O)CC(c1ccccc1)c1ccccc1	> 12.5 µg/mL	> 12.5 µg/mL	> 12.5 µg/mL	> 12.5 µg/mL	> 12.5 µg/mL	100%	0%
COc1ccc(-c2cn3c(C(=O)Nc4cc(C)on4)csc3n2)cc1	> 10.6 µg/mL	> 10.6 µg/mL	> 10.6 µg/mL	> 10.6 µg/mL	> 10.6 µg/mL	100%	0%
CCOC(=O)N1CCN(C(=O)Nc2nc(CC(=O)Nc3nc4ccccc4s3)cs2)CC1	> 14.2 µg/mL	> 14.2 µg/mL	> 14.2 µg/mL	> 14.2 µg/mL	> 14.2 µg/mL	100%	20%
c1ccc2c(CCNc3ncnc4[nH]ncc34)c[nH]c2c1	> 8.35 µg/mL	> 8.35 µg/mL	2.44 µg/mL (≈ 8.76 µM)	> 8.35 µg/mL	> 8.35 µg/mL	100%	0%
COc1ccccc1CC(=O)c1ccc(O)c(CN2CCCC(C)C2)c1O (configuration not stated)	> 11.1 µg/mL	0.343 µg/mL (≈ 0.928 µM)	> 11.1 µg/mL	3.63 µg/mL (≈ 9.83 µM)	> 11.1 µg/mL	0%	0%
Cc1cc(=O)[nH]c(-n2nc(C)c(CCC(=O)Nc3cc(C)on3)c2C)n1	> 10.7 µg/mL	> 10.7 µg/mL	> 10.7 µg/mL	> 10.7 µg/mL	> 10.7 µg/mL	100%	20%
Cc1nc2scc(-c3cccc(NS(C)(=O)=O)c3)n2c(=O)c1C	> 10.5 µg/mL	> 10.5 µg/mL	> 10.5 µg/mL	> 10.5 µg/mL	> 10.5 µg/mL	100%	0%
Cc1noc(C)c1S(=O)(=O)Nc1cccc(-c2csc3nc(C)c(C)c(=O)n23)c1	> 12.9 µg/mL	> 12.9 µg/mL	> 12.9 µg/mL	> 12.9 µg/mL	0.418 µg/mL (≈ 0.971 µM)	0%	0%
CC(C)c1ccc(Nc2ncnc3[nH]ncc23)cc1	> 7.6 µg/mL	> 7.6 µg/mL	4.44 µg/mL (≈ 17.5 µM)	> 7.6 µg/mL	5.18 µg/mL (≈ 20.4 µM)	100%	0%
